# Source: PubChem (Johns Hopkins Ion Channel Center)
# Kir21 block: inhibitors of mouse Kir2.1 inward-rectifier potassium channel; B-score at 10 µM; Inward rectifier potassium channel 2 (Mus musculus), P35561; actives 0.85% (n = 310,000); AID 1672, 2009; HEK293-Kir2.1, FluxOR thallium flux fluorescence; active compounds read low;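 active = fluorescence ratio B-score at or below minus 3 SD of library scores, with starting-brightness B-score within 2 SD, cut at about -4.2 in these data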;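 note: channel flux triggered by added potassium and thallium sulfate stimulus; B-score of peak minus minimum fluorescence over baseline after thallium stimulus; more negative B-score means stronger Kir2.1 block with less thallium influx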
# KCNQ1 block: inhibitors of human KCNQ1 channel, primary screen, cell-based, thallium flux, high-throughput; AID 2642, 2010; CHO-K1 KCNQ1, FluxOR thallium flux fluorescence; active compounds read high; B-score at 10 µM; Potassium voltage-gated channel subfamily KQT member 1 (Homo sapiens), P51787; actives 1.3% (n = 310,000);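 active = compounds whose thallium flux B-score, printed positive for inhibition, exceeds three library SD while starting fluorescence stays within three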;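 note: channel opened by potassium depolarization with thallium stimulus after 20 min compound exposure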
# hERG protect: hERG rescue from dofetilide block, primary screen, cell-based, CHO-hERG, FluxOR thallium flux, dofetilide IC70; activation (rescue from dofetilide block), less the hit threshold, % at 10 µM; actives 0.51% (n = 310,000); AID 1511, 2009; dofetilide IC70 present; Voltage-gated inwardly rectifying potassium channel KCNH2 (Homo sapiens), Q12809;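 active = activation above the mean of controls blocked by dofetilide plus 5 SD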;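 note: thallium influx through hERG after potassium depolarization seen as dye fluorescence rise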
# Target sequence (Q12809 whole entry, looked up): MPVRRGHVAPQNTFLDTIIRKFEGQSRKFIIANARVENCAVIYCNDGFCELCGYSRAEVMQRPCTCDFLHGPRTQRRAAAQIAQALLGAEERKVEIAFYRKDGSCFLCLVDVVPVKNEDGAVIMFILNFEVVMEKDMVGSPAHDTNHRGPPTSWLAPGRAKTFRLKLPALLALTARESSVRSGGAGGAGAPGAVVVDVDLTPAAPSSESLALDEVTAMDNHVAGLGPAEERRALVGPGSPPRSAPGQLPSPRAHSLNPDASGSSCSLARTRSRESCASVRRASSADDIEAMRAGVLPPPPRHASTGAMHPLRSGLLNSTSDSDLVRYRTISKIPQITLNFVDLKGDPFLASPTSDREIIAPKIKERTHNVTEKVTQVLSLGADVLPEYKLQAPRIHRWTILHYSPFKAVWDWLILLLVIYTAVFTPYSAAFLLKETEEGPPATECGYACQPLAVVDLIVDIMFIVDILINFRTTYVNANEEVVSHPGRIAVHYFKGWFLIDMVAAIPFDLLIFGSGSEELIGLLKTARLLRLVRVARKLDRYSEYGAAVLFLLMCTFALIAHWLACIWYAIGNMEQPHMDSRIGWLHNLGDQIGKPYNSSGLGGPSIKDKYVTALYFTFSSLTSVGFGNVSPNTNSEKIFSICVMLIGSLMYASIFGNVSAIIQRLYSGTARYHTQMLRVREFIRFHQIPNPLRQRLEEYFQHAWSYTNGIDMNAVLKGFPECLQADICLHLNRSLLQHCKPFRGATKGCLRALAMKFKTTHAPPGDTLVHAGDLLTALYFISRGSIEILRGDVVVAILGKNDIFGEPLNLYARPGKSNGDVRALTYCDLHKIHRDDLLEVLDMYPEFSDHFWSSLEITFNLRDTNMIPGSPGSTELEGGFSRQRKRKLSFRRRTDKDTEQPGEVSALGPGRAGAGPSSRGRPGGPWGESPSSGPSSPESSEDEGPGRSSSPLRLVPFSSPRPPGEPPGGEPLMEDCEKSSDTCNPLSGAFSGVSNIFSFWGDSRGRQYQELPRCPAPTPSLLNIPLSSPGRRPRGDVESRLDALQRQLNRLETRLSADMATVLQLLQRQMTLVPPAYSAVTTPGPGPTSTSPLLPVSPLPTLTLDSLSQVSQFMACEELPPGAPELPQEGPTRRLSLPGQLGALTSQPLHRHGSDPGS
# KCNQ1 act: potentiators or activators of KCNQ1 channel, primary screen, cell-based, thallium flux, high-throughput | Potassium voltage-gated channel subfamily KQT member 1 (Homo sapiens), P51787 | CHO-K1 KCNQ1, thallium flux FluxOR fluorescence; active compounds read high | B-score at 10 µM | actives 0.35% (n = 310,000) | AID 2648, 2010;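 active = fluorescence ratio B-score, a plate-corrected score, at least three library SD, with initial intensity B-score within 5 SD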
#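 assay system = KCNQ1-transfected CHO-K1 cells | medium = assay buffer with matched DMSO | probe or stimulus = depolarizing K+/Tl+ stimulus, K2SO4 and Tl2SO4 each 12.5 mM in 5x stock | dosing = single dose | incubation = dye 90 min, compound 20 min, room temperature | detection = kinetic FluxOR fluorescence, 10 s baseline plus 110 s post-stimulus | evaluation = ratio B score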
# KCNK9 block: KCNK9 potassium channel inhibitors, primary screen, HEK293 cells, thallium flux; Potassium channel subfamily K member 9 (Homo sapiens), Q9NPC2; FluxOR thallium flux fluorescence; active compounds read low; B-score at 10 µM; actives 1.2% (n = 310,000);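 active = ratio B-score over 3 SD below the library mean, with starting fluorescence within 5 SD of its mean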;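 note: negative B-score means less thallium flux so channel inhibition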
# KCNK3 inh: human KCNK3 channel inhibitors, primary screen, CHO cells, FluxOR thallium flux, B-score; Potassium channel subfamily K member 3 (Homo sapiens), O14649; FluxOR fluorescence; active compounds read low; B-score at 10 µM; actives 0.84% (n = 340,000);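 active = B-score under library mean minus 4 SD, starting fluorescence ratio at most library mean plus 5 SD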;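 note: more negative B-score means stronger inhibition of thallium flux through KCNK3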
# An asterisk follows results filed as active; i = inactive; nt = not tested or not shown. Only some compounds are listed: those with a hit (about 3.8% of all), similar ones and a draw of the others.
SMILES,Kir21 block,KCNQ1 block,hERG protect,KCNQ1 act,KCNK9 block,KCNK3 inh
CC(C(=O)Nc1ccccc1Oc1ccccc1)c1ccccc1 (stereo not drawn),-5.05*,i,3.5,i,i,i
COc1ccc(-n2nnnc2SCC(=O)NC(=O)Nc2ccc3c(c2)OCCO3)cc1,nt,nt,nt,nt,nt,i
COc1ccc(N(CC(=O)NCc2ccccc2)S(C)(=O)=O)cc1,1.28,i,-1.1,i,i,i
CC(C)(O)C(=O)NNC(=S)Nc1ccc(F)c(Cl)c1,0.42,i,-16.8,i,i,i
Cc1ccc([N+](=O)[O-])cc1NC(=O)C1CCCC1,0.04,i,5.0*,i,i,i
CN1CC=C2C(C#N)=C(N)C(C#N)(C#N)[C@H](c3cccc(Cl)c3)C2C1 (stereo partly drawn),-3.26,8*,-11.1,i,i,i
CC(C)(Nc1ccccc1)C(=O)c1ccccc1,0.46,i,-9.0,i,i,i
O=C(CN1c2cccc3cccc(c23)S1(=O)=O)Nc1ccccc1,1.76,i,-4.9,i,i,i
Cc1ccc(C)c(OCC(O)CN2CCC(Cc3ccccc3)CC2)c1 (stereo not drawn),-6.41*,i,-16.0,i,i,i
Cc1ccccc1NC(=O)C(=O)NNC(=O)COc1ccc2ccccc2c1,-0.02,i,28.7*,49*,i,i
Nc1nc(O)c(N=Nc2ccc(S(N)(=O)=O)cc2)c(=O)[nH]1,0.52,i,4.8*,i,i,nt
O=c1c(C(c2ccc(O)cc2)c2c(O)nc3n(c2=O)CCS3)c(O)nc2n1CCS2,0.25,i,6.7*,i,i,i
CC(=O)c1ccc(NC(=O)c2ccc3nc(-c4ccco4)c(-c4ccco4)nc3c2)cc1,-0.28,i,-7.2,i,i,-11.3*
NCC/C=C1/c2ccccc2CSc2ccccc21,-4.35*,i,-6.0,i,i,i
O=C(N/C=N/OCc1ccc(Cl)cc1Cl)NOCc1c(Cl)cccc1Cl,-0.64,i,-3.7,i,i,i
COc1cccc(C(=O)NN2CC(O)=C(c3nc4ccccc4s3)C2=N)c1,-0.49,i,-5.5,i,i,i
O=S(=O)(NCCc1cn2ccccc2n1)c1ccc(-c2ccccc2)cc1,-4.24*,i,-10.6,i,i,i
Cc1nc(SC(C)C(=O)Nc2cccc(C(F)(F)F)c2)c2c(C)c(C(=O)O)sc2n1 (stereo not drawn),-0.53,i,-10.7,i,i,i
Cc1ccccc1Cn1nc(C)c(NC(=O)c2ccccc2)c1C,0.62,i,7.6*,i,i,i
COc1cc(OC)cc(C(=O)N2CCC(C(=O)N3CCOCC3)CC2)c1,-0.06,i,0.2,i,i,i
C/C(=N\Nc1ccc(Cl)c(Cl)c1)c1ccc(-n2ccnc2)cc1,0.04,i,-8.4,i,i,i
Cc1nn(-c2ccccc2)c(Cl)c1/C=N\NC(=O)c1cncc(Br)c1,-0.11,i,-12.3,i,i,i
CCOC(=O)N1CCN(C(=O)COC(=O)c2cc(Cl)c(O)c(Cl)c2)CC1,-1.7,i,8.1*,i,i,i
Cc1ccc(C(=O)NCCC(=O)NCc2cc(=O)n(C)c(=O)n2C)cc1,1.23,i,-5.5,8*,i,i
CCOc1ccc(CCNC(=O)COC(=O)c2cccc(S(=O)(=O)N3CCOCC3)c2)cc1OCC,0.51,i,-13.8,i,i,i
SMILES,Kir21 block,KCNQ1 block,hERG protect,KCNQ1 act,KCNK9 block,KCNK3 inh
CC1Cc2ccccc2N1C(=O)Cn1c(=O)oc2cc(S(=O)(=O)N3CCCCC3)ccc21 (stereo not drawn),0.07,i,-7.6,i,-7.23*,i
NC(N)=NC(=O)c1nc(Cl)c(N2CCCCCC2)nc1N,nt,nt,nt,nt,nt,-9.76*
Cc1nnc(Sc2cc(NCCO)c([N+](=O)[O-])c3nonc23)s1,-2.1,8*,-36.4,i,i,i
CCOC(=O)c1cc2c(ccc3ccccc32)oc1=O,-0.42,i,-5.7,i,i,i
Cc1ccc(-c2nn(-c3ccccc3)cc2CSC(=N)N)cc1,-5.77*,i,-13.8,i,i,i
O=C(CNC(=O)c1ccccc1F)N/N=C/c1cc(Br)ccc1OCc1ccccc1,-0.19,i,-14.9,i,-6.61*,i
O=C(Nc1cccc(Cl)c1)c1cc(N=Nc2ccc([N+](=O)[O-])cc2Cl)ccc1O,-2.27,7*,-12.6,i,i,i
Clc1ccc(-c2nnc(-c3ccco3)o2)cc1,-2.68,i,-4.7,i,i,i
O=C(C[n+]1ccccc1)N/N=C/c1ccc(Cl)c(Cl)c1,0,i,5.2*,i,i,i
CCC(=O)N1CCN=C1SCc1cc(C)ccc1C,1.06,i,-6.6,i,i,i
O=C(COc1ccccc1-c1ccccc1)N/N=C/c1cccc2ccccc12,-0.57,i,-2.4,i,i,i
CC(C)[C@H](NC(=O)[C@@H]1Cc2ccccc2CN1C(=O)OC(C)(C)C)C(=O)NCc1ccco1,-0.76,i,-5.4,i,i,i
CCOC(=O)/C(C#N)=C/c1ccc(SC)cc1,0.84,i,42.5*,i,i,i
CCOc1cc(C(c2c(C)[nH][nH]c2=O)c2c(C)[nH][nH]c2=O)cc(Br)c1OC,1.55,i,-4.8,i,i,i
c1ccc(CCCNc2ncnc3nc[nH]c23)cc1,1.4,i,6.0*,i,i,i
CCOc1ccc(C(=O)COC(=O)c2c(-c3ccccc3)noc2C)cc1,-1.11,i,-15.3,i,i,i
COc1cc(C)c(S(=O)(=O)NOCc2ccccc2)c(C)c1C,-7.11*,i,-3.6,i,i,i
N#CC(=C=[N-])/C=C(\C(=O)c1ccccc1)[n+]1ccccc1,0.07,i,-4.7,i,i,i
O=C(CN1CCC(C(O)(c2ccccc2)c2ccccc2)CC1)Nc1ccccc1,-4.79*,i,-10.7,i,i,i
